An excerpt weighted towards active compounds, which were near 1.6% of everything screened.
VLA-4 inh: inhibition in a human VLA-4 binding assay; P13612; VLA-4 expressing cells, ligand binding flow cytometry; inhibition, % (about 7 µM as worked out from the volumes in the protocol); hit rate 0.2% among 330,000; AID 2557; in the data active = inhibition above about 50%
PG9 binder: binds the HIV-1 gp120 antibody PG9. TR-FRET gp120-PG9 antibody binding. inhibition, % at 6.7 µM. hit rate 0.43% among 360,000; in the data active = inhibition above about 8.5%
NR2E3 ag-1: agonists of human NR2E3 nuclear receptor; CHO-S Gal4-NCOR/VP16-NR2E3 two-hybrid, luciferase; hit rate 0.35% among 360,000; inhibition of corepressor binding, % at 3.98 µM; Q9Y5X4;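 active = inhibition above the mean of all tested compounds plus 3 SD, cut at about 70% in these data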;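 also: higher means lower luciferase signal from less NR2E3 corepressor binding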
NR2E3 ag-2: NR2E3 (human) agonism; Q9Y5X4; inhibition of corepressor binding, % at 4.78 µM; hit rate 0.12% among 320,000; GST-NR2E3/biotin-RetCOR TR-FRET, 1536-well; AID 2300;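 active = percent inhibition above the cutoff of mean plus 3 SD of all tested compounds, set per screening campaign, cut at about 20% in these data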
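Assay system: NR2E3–RetCOR corepressor complex. Quantity: 1.35 nM GST-NR2E3. Buffer or medium: pH 7.5 Tris-based buffer. Reagent: biotinylated RetCOR corepressor at 7 nM final. Schedule: 5 h at 4 °C. Detection: TR-FRET, emission read at 617 and 671 nm. Replicates: one well per compound, singlicate testing.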
Rev-erbA mod: modulators of human Rev-erb alpha DNA binding | P20393 | Rev-erbα–FITC-DNA binding, fluorescence polarization, 90 min | activity, % at 10 µM | hit rate 0.79% among 370,000;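 active = activity above about 14%, limit read from the data; passing the limit was not always enough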
Target sequence (P20393 whole entry, looked up): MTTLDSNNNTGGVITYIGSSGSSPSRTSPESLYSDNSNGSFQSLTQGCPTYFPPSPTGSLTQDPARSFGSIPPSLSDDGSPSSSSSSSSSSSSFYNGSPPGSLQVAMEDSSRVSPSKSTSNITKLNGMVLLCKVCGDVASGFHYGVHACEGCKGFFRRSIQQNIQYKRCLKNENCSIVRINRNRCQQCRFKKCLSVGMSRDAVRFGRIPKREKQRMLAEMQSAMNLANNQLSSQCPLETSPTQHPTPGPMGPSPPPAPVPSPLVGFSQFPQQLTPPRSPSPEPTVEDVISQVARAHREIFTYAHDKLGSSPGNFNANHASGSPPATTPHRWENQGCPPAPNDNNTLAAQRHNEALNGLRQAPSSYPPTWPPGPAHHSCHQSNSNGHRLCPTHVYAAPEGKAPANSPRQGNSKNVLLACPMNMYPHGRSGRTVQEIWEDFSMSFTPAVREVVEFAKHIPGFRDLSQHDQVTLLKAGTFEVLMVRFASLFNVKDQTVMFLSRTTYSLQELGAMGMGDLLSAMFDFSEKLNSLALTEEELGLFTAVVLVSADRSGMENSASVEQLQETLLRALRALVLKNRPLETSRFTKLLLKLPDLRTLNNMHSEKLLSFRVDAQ
NR2E3 ag confirm: confirmation of human NR2E3 agonists | shares compounds with NR2E3 ag-1 | CHO-S mammalian two-hybrid NR2E3-NCOR, luciferase luminescence | inhibition, % at 3.98 µM | hit rate 51% among 2,300;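 active = average inhibition above a cutoff equal to the mean inhibition of all tested compounds plus one SD, cut at about 70% in these data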
GAL4-VP16 luc: reduces GAL4-VP16 reporter signal in NR2E3 counterscreen | shares compounds with NR2E3 ag-1 | CHO-S GAL4-VP16 luciferase reporter, luminescence | inhibition, % at 3.98 µM | hit rate 29% among 2,300 | AID 624379;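 active = mean inhibition above a cutoff equal to the average over all tested compounds plus one standard deviation, cut at about 70% in these data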;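 also: luciferase from a UAS reporter driven by GAL4-VP16 transactivation; higher means less reporter light so more repression of VP16 activity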
Numbers stand for hits; i = inactive; nt = no result shown.

SMILES | VLA-4 inh | PG9 binder | NR2E3 ag-1 | NR2E3 ag-2 | Rev-erbA mod | NR2E3 ag confirm | GAL4-VP16 luc
COC(=O)c1ccc(Cn2ccc3ccc(-c4ccc5ccn(Cc6ccc(C(=O)OC)cc6)c5c4)cc32)cc1 | nt | nt | nt | nt | i | nt | nt
Cc1cccc(Cc2cnc(N3C(=N)SC(C)C3=O)s2)c1 (centres undefined) | i | i | 103.4 | i | i | 98.6 | i
Oc1ccccc1N=Cc1ccc[nH]1 | i | i | i | i | i | i | i
COC(=O)C1=C(C)N(Cc2ccccc2C(F)(F)F)C(=NCC2CC2)NC1c1ccc(C(F)(F)F)cc1 (centres undefined) | nt | i | nt | nt | i | nt | nt
CCC(=O)c1cc2c(cc1NC(=O)c1ccc(C)cc1)OCCO2 | i | i | i | i | i | nt | nt
CCOC(=O)Cc1csc(NC(=O)CSc2nc(-c3ccccc3)c(C#N)c(=O)[nH]2)n1 | i | i | i | i | i | nt | nt
O=S(=O)(c1ccc2c(c1)OCCO2)N1CCC(n2nnc3cc(C(F)(F)F)ccc32)CC1 | i | i | i | i | i | i | i
COc1ccc(NC(=O)C2Cc3c(-c4ccccc4Oc4ccccc4)ccnc3O2)cc1 (centres undefined) | nt | i | i | nt | i | nt | nt
COC(=O)c1c(C)oc2ccc(N(C(C)=O)S(=O)(=O)c3ccccc3)cc12 | i | i | 97.9 | i | i | 84.5 | i
c1ccc2c(c1)OCC(CNc1ncnc3sccc13)O2 (centres undefined) | i | i | 84.0 | i | nt | 96.9 | 86.6
COCCC1CCCCN1C(=O)c1cc(COc2ccc(-n3cncn3)cc2)on1 (centres undefined) | i | i | 104.7 | i | i | 94.6 | 78.9
N#CCc1ccc(NS(=O)(=O)c2ccc(C3CCCCC3)cc2)cc1 | i | i | 76 | i | i | 92 | 72
CCCCN(CCCC)c1ccc(C(=O)c2ccccc2C(=O)O)c(O)c1 | i | i | i | i | i | i | i
COc1ccccc1N1CCN(C(=O)c2cc3c(C)nc4ccccc4c3o2)CC1 | i | i | i | i | i | i | i
Cc1c(C(C)C)c(=O)n(-c2ccc(S(=O)(=O)N3CCOCC3)cc2)n1C | i | i | i | i | i | nt | nt
CNc1nc2c(c(=O)n(C)c(=O)n2C)n1Cc1ccccc1 | i | i | i | i | i | i | i
Cc1ccc(CSC(Nc2ccc(F)cc2)=C(C#N)C#N)cc1 | i | i | 98.8 | i | i | 98.7 | 89.8
CCCn1c(CN2CCN(c3cccc(Cl)c3)CC2)nc2c1c(=O)n(C)c(=O)n2C | i | i | 92.6 | i | i | 93.7 | 85.0
CC(C)(C)N(NC(=O)NCCCl)C(=O)c1ccccc1Cl | nt | nt | nt | nt | i | nt | nt
Cc1ccc2sc(N3CCN(C(=O)C4=COCCO4)CC3)nc2c1C | i | i | i | i | i | i | i
CCCCCCCCCS(=O)(=O)N/N=C/c1cccc([N+](=O)[O-])c1 | i | i | i | i | i | i | i
CCCc1nc2c(=O)n(C)c(=O)nc-2n(C)n1 | nt | i | 104.5 | nt | i | 100.6 | 85.5
Cc1cccc(/C=N/Nc2cc(N3CCOCC3)nc(N3CCOCC3)n2)c1 | i | i | i | i | i | 75 | i
COCC1CCCCN1C(=O)c1cc(COc2ccc3ncccc3c2)on1 (centres undefined) | i | i | 103.9 | i | i | 91.1 | 76.4
Cc1ccc(-c2nc(CSCC(=O)NCC3CCCO3)c(C)o2)cc1 (centres undefined) | i | i | i | i | i | i | i
SMILES | VLA-4 inh | PG9 binder | NR2E3 ag-1 | NR2E3 ag-2 | Rev-erbA mod | NR2E3 ag confirm | GAL4-VP16 luc
Cc1cccc(Cc2cnc(N3C(=N)SC(c4ccccc4)C3=O)s2)c1 (centres undefined) | i | i | i | i | i | nt | nt
COC(=O)c1cc(-c2ccc(C(C)(C)C)cc2)c(=O)n2c1CCC2 | nt | nt | nt | nt | i | nt | nt
COc1ccc2cc(C(C)C(=O)Nc3cccc(S(=O)(=O)N(C)C)c3)ccc2c1 (centres undefined) | i | i | i | i | i | i | i
CC(Cl)=CCn1c(NCCc2ccccc2)nc2c1c(=O)n(C)c(=O)n2C | nt | i | i | nt | i | 91.0 | 71.0
CC1(C)CC(=Cc2cc(O)ccc2[N+](=O)[O-])C(=O)c2ccccc21 | nt | nt | 98.1 | nt | nt | 98.6 | 71.2
CCn1nc(C)c(CNC(=O)c2cc(COc3ccc(F)cc3Cl)on2)c1C | i | i | i | i | i | 85.7 | 71.3
CCc1cc2c(=O)nc3n(c2s1)Cc1ccccc1/C3=C(/O)c1ccc(F)cc1 | i | i | i | i | i | i | i
